Data set [1] in a line: Metabolic stability in human microsome assessed as compound remaining measured after 60 min in presence of NADPH regenerating system by LC-MS/MS analysis. The note with it: microsomes, 1 h. It counts as ADME, Liver.
Data set [2] can be described thus: Metabolic stability in mouse microsome assessed as compound remaining measured after 60 min in presence of NADPH regenerating system by LC-MS/MS analysis. It counts as ADME, Liver. The note with it: microsomes, 1 h.
In data set [3] the target is T1, Mas-related G-protein coupled receptor member X1 (Homo sapiens, UniProt Q96LB2). In words: Positive allosteric modulator activity at human MRGPRX1 transfected in HEK293 cells in presence of BAM8-22 by Fulo4AM dye based FLIPR assay. It counts as cell-based.
Data set [4] in a line: Metabolic stability in mouse microsome assessed as compound remaining measured after 30 min in presence of NADPH regenerating system by LC-MS/MS analysis. The note with it: microsomes, 0.5 h. It counts as ADME, Liver.
In data set [5] the target is T1, Mas-related G-protein coupled receptor member X1. In words: Positive allosteric modulator activity at human MRGPRX1 transfected in HEK293 cells assessed as maximal efficacy in presence of BAM8-22 by Fulo4AM dye based FLIPR assay relative to control. The note with it: filed as positive allosteric modulator. It counts as cell-based.
Data set [6] in a line: Metabolic stability in human microsome assessed as compound remaining measured after 30 min in presence of NADPH regenerating system by LC-MS/MS analysis. It is filed as ADME, Liver. The following applies: microsomes, 0.5 h.
Data set [7] can be described thus: Drug metabolism in human liver microsomes assessed as CYP450 mediated oxidation of parent compound measured after 60 mins by UPLC analysis. It counts as ADME, Microsome. The following applies: 1 h. A general note: Liver microsomes are a subcellular fraction often used to study metabolism.
Data set [8] concerns the target T2, Mas-related G-protein coupled receptor member X2 (Homo sapiens) (UniProt Q96LB1).
T2 sequence (whole entry): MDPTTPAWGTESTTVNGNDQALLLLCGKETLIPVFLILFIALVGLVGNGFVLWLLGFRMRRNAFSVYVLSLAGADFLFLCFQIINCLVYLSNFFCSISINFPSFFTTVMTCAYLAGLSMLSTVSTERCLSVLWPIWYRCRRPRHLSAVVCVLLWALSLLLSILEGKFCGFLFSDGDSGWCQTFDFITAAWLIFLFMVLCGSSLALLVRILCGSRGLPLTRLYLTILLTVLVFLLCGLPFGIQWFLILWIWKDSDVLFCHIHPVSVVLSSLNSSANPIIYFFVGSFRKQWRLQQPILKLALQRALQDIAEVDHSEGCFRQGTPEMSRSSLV
In words: Positive allosteric modulator activity at human MRGPRX2 transfected in HEK293 cells at 5 uM in presence of C48/80 by Fluo-4 AM-based FLIPR assay. It counts as cell-based. In outline: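 MRGPRX2 stably expressed in HEK293 cells; compound tested with an EC20 level of the orthosteric agonist C48/80, calcium response detected with Fluo-4 AM.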

The nature of data set [9]: Acute toxicity in mouse expressing MRGPRX1 assessed as impaired exploratory activity at 100 mg/kg, po by open field test. It counts as organism-based. The note with it: in vivo. In outline: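 Naïve humanized MRGPRX1 mice were dosed at 100 mg/kg po, with vehicle-treated mice as a parallel group. Exploratory performance in an open field test was compared with each animal's pre-drug values.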

Data set [10] is described as follows: Ratio of AUClast in CD1 mouse spinal cord to plasma at 100 mg/kg, po measured upto 6 hrs by LC-MS/MS analysis. It is filed as ADME, organism-based. In outline: (§1)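 Male CD-1 mice (25–30 g, n=3 per time point) dosed 100 mg/kg by oral gavage in 5% dimethylacetamide/10% Cremophor EL/10% Tween80/25% PEG400/50% water. Killed at 0.25–6 h; cardiac-puncture plasma, brain and spinal cord collected. Acetonitrile extraction with losartan internal standard, LC/MS/MS; calibration 0.01–10 nmol/mL, 1/x weighting. Tissue-to-plasma ratios by AUC.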

A short description of data set [11]: Ratio of AUClast in CD1 mouse brain to plasma at 100 mg/kg, po measured upto 6 hrs by LC-MS/MS analysis. It is filed as ADME, organism-based. Summed up: as §1
The test system of data set [12] is Mus musculus. Kind of data set: Analgesic activity in mouse model of sciatic nerve chronic constriction injury-induced neuropathic pain assessed as increase in contralateral paw withdrawal latency at 100 mg/kg, po measured at 2 hrs post drug on day 26 post injury by Hargreaves test. It is filed as functional, organism-based. Summed up: (§2)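 Humanized MRGPRX1 mice, both sexes, 2–3 months old, 20–30 g, sciatic nerve CCI. Given 100 mg/kg orally (n=4–5/group, vehicle comparator). Heat withdrawal latency by Hargreaves test on days 12 and 26 post-CCI, compared with pre-drug and vehicle; two-way mixed-model ANOVA with Bonferroni test, mean + SD.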

The nature of data set [13]: Acute toxicity in mouse expressing MRGPRX1 at 100 mg/kg, po measured upto 1.5 hrs by rotarod test. It counts as organism-based. The following applies: in vivo. Summed up:
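Motor coordination was measured by rotarod in naïve humanized MRGPRX1 mice after 100 mg/kg po. Performance was compared with a vehicle-treated group and with pre-treatment values.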

Data set [14] addresses hERG (KCNH2) (Homo sapiens, UniProt Q12809). Kind of data set: Inhibition of hERG at 10 uM relative to control. It counts as toxicity. (In general: The hERG channel carries a current that helps repolarise heart muscle cells.)
A short description of data set [15]: Acute toxicity in mouse expressing MRGPRX1 assessed as itching by measuring spontaneous scratching bouts at 100 mg/kg, po measured upto 1 hr. It counts as organism-based. The following applies: in vivo. In outline: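 Awake, free-moving humanized MRGPRX1 mice (human MRGPRX1 expressed in nociceptive DRG neurons in place of murine MrgprC11) were dosed orally at 100 mg/kg. Spontaneous behaviour was video-recorded for 0–1 h after dosing, and scratch bouts were counted and compared with vehicle-treated mice.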

Data set [16] addresses T1, Mas-related G-protein coupled receptor member X1. In words: Agonist activity at human MRGPRX1 expressed in HEK293 cells upto 100 uM in absence of BAM8-22 by Fluo-dye based FLIPR assay. The following applies: dose microM <=100. It is filed as functional, cell-based. In outline: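 Human MRGPRX1 stably expressed in HEK293 cells, 25,000 cells/well, 2 days. Loaded with 2 µM Fluo-4 AM and 1% Trypan Red in HBSS for 50 min at 37°C, then 10 min at room temperature. Serially diluted compound in HBSS added; FLIPR imaging 2 min, signal taken as maximum minus minimum fluorescence.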

Data set [17] concerns Mus musculus. Kind of data set: Analgesic activity in mouse model of sciatic nerve chronic constriction injury-induced neuropathic pain assessed as increase in ipsilateral paw withdrawal latency at 100 mg/kg, po measured at 1 and 2 hrs on day 12 post injury by Hargreaves test. It is filed as functional, organism-based. The following applies: time 12.0 day. Summed up:
as §2

Data set [18] is described as follows: Tmax in CD1 mouse spinal cord at 100 mg/kg, po measured upto 6 hrs by LC-MS/MS analysis. It counts as ADME, organism-based. The note with it: in vivo. In outline: as §1
For data set [19], the system named is Mus musculus. Kind of data set: Analgesic activity in mouse model of sciatic nerve chronic constriction injury-induced neuropathic pain assessed as increase in contralateral paw withdrawal latency at 100 mg/kg, po measured at 1 and 2 hrs on day 12 post injury by Hargreaves test. It counts as functional, organism-based. The note with it: time 12.0 day. In outline: as §2

Data set [20] relates to Mus musculus. In words: Analgesic activity in mouse model of sciatic nerve chronic constriction injury-induced neuropathic pain assessed as increase in ipsilateral paw withdrawal latency at 100 mg/kg, po measured at 2 hrs post drug on day 26 post injury by Hargreaves test. It is filed as functional, organism-based. Summed up:
as §2

Data set [21] in a line: Tmax in CD1 mouse brain at 100 mg/kg, po measured upto 6 hrs by LC-MS/MS analysis. It is filed as ADME, organism-based. The note with it: in vivo. In outline: as §1
A short description of data set [22]: Tmax in CD1 mouse plasma at 100 mg/kg, po measured upto 6 hrs by LC-MS/MS analysis. It is filed as ADME, organism-based. The following applies: in vivo. In outline:
as §1

The source made the active and inactive calls. No cut-off for these calls is given here.

T1 sequence (Q96LB2 whole entry): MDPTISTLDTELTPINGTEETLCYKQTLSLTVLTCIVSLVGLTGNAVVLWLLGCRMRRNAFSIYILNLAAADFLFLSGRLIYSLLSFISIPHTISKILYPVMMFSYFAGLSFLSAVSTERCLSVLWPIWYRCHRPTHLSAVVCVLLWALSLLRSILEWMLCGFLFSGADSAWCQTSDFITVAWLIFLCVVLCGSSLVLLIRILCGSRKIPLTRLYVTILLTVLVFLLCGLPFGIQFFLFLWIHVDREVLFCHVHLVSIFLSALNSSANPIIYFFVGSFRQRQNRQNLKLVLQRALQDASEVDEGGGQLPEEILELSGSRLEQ
Chain of hERG (KCNH2) (Q12809 whole entry): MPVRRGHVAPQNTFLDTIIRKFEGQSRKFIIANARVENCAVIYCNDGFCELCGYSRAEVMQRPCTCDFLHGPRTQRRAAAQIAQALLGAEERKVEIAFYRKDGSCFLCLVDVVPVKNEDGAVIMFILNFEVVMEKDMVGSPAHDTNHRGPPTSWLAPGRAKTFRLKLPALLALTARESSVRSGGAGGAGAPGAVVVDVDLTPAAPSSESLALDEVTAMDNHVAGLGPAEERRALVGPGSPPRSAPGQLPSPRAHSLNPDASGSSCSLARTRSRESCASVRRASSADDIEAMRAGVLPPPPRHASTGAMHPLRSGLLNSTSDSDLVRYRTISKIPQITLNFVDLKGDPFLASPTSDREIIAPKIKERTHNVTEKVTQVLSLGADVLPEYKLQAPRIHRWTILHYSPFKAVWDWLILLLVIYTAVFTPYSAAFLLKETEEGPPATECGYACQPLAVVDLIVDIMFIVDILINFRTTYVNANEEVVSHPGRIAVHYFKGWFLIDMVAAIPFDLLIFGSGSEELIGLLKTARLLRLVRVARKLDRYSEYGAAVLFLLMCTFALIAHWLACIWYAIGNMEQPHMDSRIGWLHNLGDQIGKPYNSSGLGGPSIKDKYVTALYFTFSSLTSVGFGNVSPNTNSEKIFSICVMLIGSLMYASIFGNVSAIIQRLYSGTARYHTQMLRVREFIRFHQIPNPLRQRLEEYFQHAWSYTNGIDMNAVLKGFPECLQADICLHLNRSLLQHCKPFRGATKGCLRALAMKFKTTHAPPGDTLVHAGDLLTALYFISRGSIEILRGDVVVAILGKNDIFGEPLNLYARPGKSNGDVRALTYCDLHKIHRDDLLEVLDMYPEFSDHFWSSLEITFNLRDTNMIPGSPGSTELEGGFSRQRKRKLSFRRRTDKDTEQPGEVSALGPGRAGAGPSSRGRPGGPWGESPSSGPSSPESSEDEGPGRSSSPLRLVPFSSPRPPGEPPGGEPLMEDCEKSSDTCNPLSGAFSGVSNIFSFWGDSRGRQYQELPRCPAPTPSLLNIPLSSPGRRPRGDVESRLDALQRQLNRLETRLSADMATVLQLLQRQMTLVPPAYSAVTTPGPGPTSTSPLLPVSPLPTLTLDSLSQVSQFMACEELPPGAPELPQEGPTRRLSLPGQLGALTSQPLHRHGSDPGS

Consider `CC(C)(C)c1cc2c(Oc3ccccc3F)ncnc2s1`, for which the Stability in [1] is 61%; in data set [2] it was less than 5%; in data set [4], less than 5%; in data set [6] it was 75%. Further, the EC50 in data set [3] came to 320 nM. Besides, in data set [5], the Emax stood at 105%.
With `Cc1ccccc1Oc1ncnc2sccc12`, the EC50 in [3] was found to be 14500 nM. In addition, the Emax in data set [5] worked out at 88%.
With `Cc1ccc(Oc2ncnc3sc(C)c(C)c23)cc1`, the EC50 in data set [3] was determined as 2700 nM. Also, the Emax in data set [5] amounted to 88%.
Regarding `Fc1ccccc1Oc1ncnc2sccc12`, in data set [3], the EC50 is 4200 nM. Moreover, the Emax in data set [5] stood at 95%.
For the molecule `CC(C)(C)c1sc2ncnc(Oc3ccccc3F)c2c1-c1ccccc1`, the Stability in data set [1] is on record as 78%; in data set [2] it was less than 5%; in data set [4] it was 14%. Moreover, in data set [3], the EC50 is 340 nM. For the same molecule, the Emax in data set [5] is 95%.
As to `Cc1sc2ncnc(Oc3ccccc3C(F)(F)F)c2c1C`, the EC50 in data set [3] came to 520 nM. Moreover, the Emax in data set [5] turned out to be 95%.
On to `Cc1ccccc1Oc1ncnc2sc(C)c(C)c12`, for which the EC50 in data set [3] was determined as 480 nM. Besides, in data set [5], the Emax was found to be 118%.
As for `CC(C)(C)c1sc2ncnc(Oc3ccccc3F)c2c1-c1ccc(F)cc1`, the Stability is reported as 88% in [1], less than 5% in data set [2], 7% in data set [4] and greater than 95% in [6]. Further, the Emax in data set [5] stood at 145%.
`Cc1sc2ncnc(Oc3ccc(F)cc3)c2c1C`: the EC50 in [3] was determined as 1100 nM. The Emax in data set [5] was 83%.
Take `Cc1sc2ncnc(Oc3ccccc3F)c2c1C`: the Drug metabolism entry in data set [7] is listed as “Metabolite_Detected”. The Stability in data set [1], in data set [2], in [4] and in data set [6] was less than 5% each time. The EC50 in data set [3] was found to be 220 nM. In addition, the Emax in data set [5] amounted to 112%.
As to `Cc1cc2c(Oc3ccccc3F)ncnc2s1`, the EC50 in [3] worked out at 1500 nM. Also, the Emax in data set [5] came to 90%.
As for `Cc1sc2ncnc(Oc3cccc(C(F)(F)F)c3)c2c1C`, in [3], the EC50 is greater than 100000 nM.
As for `Cc1sc2ncnc(Oc3ccc(C(F)(F)F)cc3)c2c1C`, the EC50 in data set [3] was greater than 100000 nM.
In the case of `CC(C)(C)c1sc2ncnc(Oc3ccccc3OC(F)(F)F)c2c1-c1ccc(F)cc1`, the Stability in data set [1] is reported as greater than 95%; in [2], 5%; in data set [4], 28%; in data set [6] it was greater than 95%. The EC50 in data set [3] is 230 nM. Further, the Emax in [5] turned out to be 143%.
For `Fc1ccccc1Oc1ncnc2scc(C(F)(F)F)c12`, the Stability is less than 5% in [1], less than 5% in data set [2], less than 5% in data set [4] and 40% in data set [6]. The EC50 in data set [3] was found to be 2100 nM. Besides, the Emax in data set [5] was 94%.
As to `Cc1sc2ncnc(Oc3cccc(F)c3)c2c1C`, the EC50 in data set [3] was 30000 nM. In addition, the maximal response (Emax) in data set [5] was determined as 55%.
Turning to `Cc1cccc(Oc2ncnc3sc(C)c(C)c23)c1`, in data set [3], the EC50 was found to be 25000 nM. In addition, the Emax in [5] is 40%.
For `Cc1csc2ncnc(Oc3ccccc3F)c12`, the EC50 in data set [3] was determined as 1700 nM. Also, the Emax in data set [5] came to 94%.
As for `Cc1sc2ncnc(Oc3ccccc3)c2c1C`, the EC50 in data set [3] was 1600 nM. In data set [5], the Emax turned out to be 89%.
Take `CC(C)(C)c1sc2ncnc(Oc3ccccc3OC(F)(F)F)c2c1-c1ccc(Cl)c(Cl)c1`: the outcome in [8], in data set [12], in data set [16] and in data set [19] was inactive. Moreover, the Activity result in data set [9], in data set [13] and in [15] was “Non-Toxic” in each case. Moreover, the Kp at 6 h came out at 12.7 in data set [10] and 2.2 in data set [11]. The Stability in [1] was greater than 95%; in data set [2], 25%; in data set [4], 58%; in [6], greater than 95%. The same molecule showed an inhibition at 10 µM in data set [14] of 50%. For the same molecule, in data set [5], the Emax came out at 114%. For the same molecule, the outcome in data set [17] and in data set [20] was Active. In addition, the Tmax in data set [18], in data set [21] and in data set [22] was 1 h in each case.

The term EC50 denotes the concentration that produces a half-maximal response. The Emax is the size of the effect at its maximum, as opposed to the concentration needed. For orientation: Kp means tissue or fluid exposure divided by exposure in the circulation. A word on the inhibition: it is the share of the control response that was lost under treatment. What is called Tmax is the time at which the peak concentration occurs.

The values above are taken from ChEMBL document CHEMBL5038664, “Thieno[2,3-d]pyrimidine-Based Positive Allosteric Modulators of Human Mas-Related G Protein-Coupled Receptor X1 (MRGPRX1)” (J Med Chem, 2022).
